Compounds with a hit are over-represented: about 3.7% of the library has one in this group of screens.
Yeast life ext: yeast lifespan extension; S. cerevisiae growth with nicotinamide, OD615; deaD strain in restrictive glucose medium; inhibition of the nicotinamide effect, % at 10 µM; actives 0.68% (n = 130,000); AID 775;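 active = inhibition above a set limit, placed 3 SD over the median of all compounds, cut at about 26% in these data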;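 note: 0% = nicotinamide-treated wells and 100% = cells grown without nicotinamide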
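Assay system: engineered S. cerevisiae DeaD replicative-lifespan strain, galactose-grown log-phase cells; medium: restrictive CSMM-D dextrose medium; also added: nicotinamide, 1.5 mM, co-present with compound; schedule: 48 h compound exposure at 30 °C, humidified; detection: absorbance at 615 nm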
RAM inhibit: yeast RAM network inhibition | actives 1.8% (n = 190,000) | S. cerevisiae dse1pr::URA3 reporter, 5-FOA growth OD615, 2 d; analog-sensitive cbk1-as2 kinase mutant strain | inhibition, % at 50 µM;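 active = inhibition above a set limit, 3 SD over mean compound inhibition, cut at about 8.4% in these data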;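 note: 0% = DMSO-only wells with no growth and 100% = 10 µM 1-NA-PP1 full growth; inhibition rescues growth on 5-FOA so higher OD means more RAM inhibition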
HMGR II inh: inhibitors of class II HMG-CoA reductase from Enterococcus faecalis | purified E. faecalis HMGR, NADPH absorbance 340 nm kinetic | inhibition, % at 10 µM | actives 0.41% (n = 190,000) | AID 1066;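 active = inhibition above a set limit, the median over all tested compounds plus 3 SD, cut at about 9.5% in these data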;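 note: enzyme runs in reverse so mevalonate oxidation gives rising NADPH absorbance; 0% = complete reaction with DMSO and 100% = background rate lacking mevalonate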
Insulin prom inh: TRM-6 insulin promoter activity inhibition | TRM-6 cells, insulin promoter-eGFP reporter, imaging; reporter expression induced with tamoxifen | inhibition, % at 2 µM | actives 0.9% (n = 130,000);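 active = inhibition above the mean plus 3 SD, with well images judged a real hit on visual review, cut at about 60% in these data, passing the limit was not always enough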
BB579 growth dn: reduces growth of yeast BB579 in restrictive medium. S. cerevisiae BB579 growth, OD615, 48 h. inhibition, % at 10 µM. actives 0.51% (n = 140,000);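 active = inhibition above a set limit, 3 SD over the mean compound inhibition, cut at about 44% in these data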
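Test system: Saccharomyces cerevisiae DeaD strain BB579, replicative lifespan model yeast | Buffer or medium: Restrictive CSMM-D medium | Doses: One dose, 10 µM compound with 0.25% DMSO | Incubation: 48 h exposure, 30 °C | Detection: Culture absorbance at 615 nm | Control set: Amphotericin B at 10 µg/mL as positive control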
Numbers without * were called inactive; i = inactive; / = no result shown.

SMILES	Yeast life ext	RAM inhibit	HMGR II inh	Insulin prom inh	BB579 growth dn
CCCCCCCOC(=O)C[N+](C)(C)CCOC1CC2CCC1(C)C2(C)C (stereo not given)	-12	-3	-7	/	100*
CCOC(=O)C(C)(C)N(Cc1ccccc1C)S(=O)(=O)c1ccc(Cl)c([N+](=O)[O-])c1	14	9.3*	-6	7	-58
Cn1nc(C(=O)OCc2ccc(F)cc2)c2ccccc2c1=O	/	10*	2	-83	/
CCc1ccc(CN(C)C(=O)CCc2nnc(CCc3ccccc3OC)o2)nc1	/	1	2	/	/
Cc1cc2cc(CCNC(=O)c3cccs3)c(=O)[nH]c2cc1C	2	3	-2	-17	-23
NC(=O)c1nsc(C(=O)N(CC(=O)NC2CCCC2)Cc2ccc3c(c2)OCO3)c1N	/	0	-5	/	/
COCc1cc(C)nc(SCC(=O)Oc2ccccc2)c1C#N	/	9.1*	7	/	/
CCN(CC)C(=S)NC(=O)c1cccnc1	/	1	18*	33	/
O=C1N(c2cccc(Cl)c2)C(c2ccc(Cl)cc2)N2CCCN12 (stereo not given)	5	3	-7	12	0
Cc1cccc(Nc2nnc(SCC(=O)NCc3cccs3)s2)c1	/	8.5*	-1	-12	/
CCN(Cc1ccccc1)S(=O)(=O)c1cc(C(=O)NCCCN(C)C)ccc1OC	/	-1	12*	47	/
CCCn1c(=O)c(C(=O)N/N=C/c2ccccc2F)c(O)c2ccccc21	/	3	0	-24	/
O=[N+]([O-])c1cccc(N/N=C/c2cc([N+](=O)[O-])ccc2O)c1	/	2	-6	/	/
Cc1ccc(C(=O)NCC(=O)OCC(=O)NCC(F)(F)F)cc1	/	1	3	/	/
COc1ccc(CN2C(=O)N(c3ccc(OC)cc3)C(=O)C2CC(=O)Nc2ccccc2)cc1 (stereo not given)	/	9.5*	0	/	/
Cc1ccc(C(=O)CSc2nsc(C)c2C#N)cc1	-8	1	2	0	-42
CC(NC(=O)C1CCCC1)C1CC2CCC1C2 (stereo not given)	6	1	-2	71*	-11
COC(=O)C/C=C/[C@@H](C)[C@@H](/C=N/O[C@@H](C)c1cn([C@H](CO)Cc2ccccc2)nn1)NS(=O)(=O)c1ccc(C)cc1	2	0	-6	0	-1
CCNS(=O)(=O)c1ccc(CCC(=O)Nc2ccccc2)cc1	/	2	-2	-21	/
CN(C)S(=O)(=O)c1cccc(NC(=S)NN=C(Cc2ccccc2)Cc2ccccc2)c1	-3	10*	-1	10	-8
Cc1ccc(SCCNC(=O)/C=C/c2cccc([N+](=O)[O-])c2)cc1	-5	9.7*	-3	19	-24
CC(C)CCSc1nc(N2CCOCC2)c2c(c1C#N)CC(C)(C)OC2	-2	10*	0	/	-43
O=C(Nc1ccsc1C(=O)N1CCCC1)c1ccccc1	/	4	-9	91*	/
CC(NS(=O)(=O)c1ccc(Br)cc1)C(c1cccs1)N1CCOCC1 (stereo not given)	1	0	2	-22	-14
Cc1ccc(NC(=O)/C=C\C(=O)NCC(=O)O)cc1	/	0	-3	53	/
SMILES	Yeast life ext	RAM inhibit	HMGR II inh	Insulin prom inh	BB579 growth dn
CSc1nnc(C)c(=O)n1COC(=O)c1ccc(S(=O)(=O)N2CCCC2)cc1	-4	0	-2	/	-18
Cc1ccc2cc(CCNS(=O)(=O)c3ccc(F)cc3)c(=O)[nH]c2c1C	/	8.5*	-1	/	/
O=C(Nc1ccn(Cc2ccccc2F)n1)c1ccc(COc2cccc(Br)c2)cc1	0	11*	-6	0	-22
COc1cc(NC(=O)COC(=O)CNC(=O)c2cc(C)cc(C)c2)c(C)cc1[N+](=O)[O-]	0	-1	-6	0	-27
COc1cccc(/C=C2\SC(=S)N(CC3CCCO3)C2=O)c1 (stereo not given)	1	8.6*	-4	15	-20
O=[N+]([O-])c1ccc(/C=N/Nc2nc(N3CCCCC3)nc(N3CCCCC3)n2)cc1	/	2	-6	/	/
Cc1cc(/C=N/n2cnnc2)c(C)n1-c1ccc(OCc2ccc(Cl)cc2Cl)cc1	-11	0	0	0	46*

Compound activity deposited in PubChem by several laboratories.
